Source: publication PMC11975418 (Nature medicine, 2023)

Legend:
C57BL/6J mice [1] = type: in vivo, mouse; conditions: 30 mg/kg ACY-1215 co-administered with IACS-010759
C57BL/6J mice [2] = experiment: Mechanical allodynia of hind paws; type: in vivo, mouse; conditions: 30 mg/kg ACY-1215 co-administered with 0.3 or 1 mg/kg IACS-010759
C57BL/6J mice [3] = experiment: Sensorimotor function; type: in vivo, mouse
DRG neurons = experiment: Mitochondrial function; type: in vivo, mouse
C57BL/6J mice [4] = experiment: Spontaneous pain; type: in vivo, mouse
[5] = Plasma lactate in NSG and B6 mice; type: in vivo, mouse; conditions: escalating doses
[6] = Plasma IACS-010759 exposure versus venous lactate in AML and Solid Tumor cohorts; type: in vivo, human
ATF3 = ATF3 expression in DRG; type: in vivo, mouse; conditions: 1 or 5 mg/kg
Procedure, shortened: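 Mice received test compound (1 or 5 mg/kg) or vehicle orally, once daily, 5 days on/2 off, then another 5 days. DRG were taken 12 days after the last dose and processed as PFA-fixed, OCT-embedded 14 μm frozen sections. Sections were incubated overnight with anti-ATF3 (1:500) in PBS with 2% donkey serum and 0.1% saponin, then Alexa 594 secondary and DAPI. Imaging was confocal. Positive control was spared-nerve-injury DRG; staining was repeated three times.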

AML blasts [7] = experiment: Ratio of mitochondrial to genomic DNA in AML blasts; type: cell-based, human; conditions: pre- vs post-dose Day 16/21/27/28; p=0.04
relapsed/refractory AML = experiment: AML trial: response by European LeukemiaNet 2017; type: in vivo, human; conditions: n=17
Procedure, shortened: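 Relapsed/refractory AML patients were dosed by cohort. Cohorts 1–2 got 0.5 or 1.0 mg on Day 1 and Day 8 of cycle 1, then daily in later cycles. Cohorts 3–4 got induction of 2.0 or 2.5 mg daily on Days 1–7. Maintenance followed at 0.5 mg once weekly (cohort 3) or 1.0 mg thrice weekly (cohort 4).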

AML blasts [8] = experiment: Seahorse oxygen consumption rate of AML blasts from treated patients; type: cell-based, human
Procedure, shortened: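 Fresh heparinised patient blood was mixed with equal-volume EasySep buffer and depleted of CD3/CD19-positive cells with an antibody cocktail. Isolated blasts were counted and used immediately for Seahorse basal and maximal OCR, normalised to cell number, with 2–6 technical replicates. Sampling was pre-dose (C1D1), after one week (C1D7/C1D14) and during extended dosing (C1D15/21/28). A two-sided paired t-test was used.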

AML blasts [9] = experiment: Intracellular metabolites in AML blasts; type: cell-based, human
Solid Tumor trial = type: in vivo, human; conditions: for Average highest lactate level during OXPHOS: Solid Tumors
AML trial = type: in vivo, human; conditions: for Average highest lactate level during OXPHOS: AML
Procedure, shortened: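 Both trials graded adverse events with NCI CTCAE v4.03. In the AML trial, all patients had close monitoring of lactate, blood pH and electrolytes. Patients with lactate >4 mmol/L, pH <7.30 and symptoms were hospitalised for at least 24 h. Dose-limiting lactic acidosis was lactate >4.0 mmol/L, pH <7.35, low CO2, raised anion gap and/or symptoms, confirmed by arterial sampling.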

mitochondrial complex I = conditions: by binding the ND1 subunit at the entrance to the quinone binding channel; cited from earlier work
C57BL/6J mice [10] = experiment: Intraepidermal nerve fiber density in hind paw skin; type: in vivo, mouse; conditions: highest dose
Procedure, shortened: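 Male C57BL/6J mice were given vehicle (0.5% methylcellulose) or 1 or 5 mg/kg test compound by oral gavage once daily, 5 days on/2 off, then a further 5 days on. Glabrous hind paw skin was collected 12 days after the final dose. PGP9.5-stained fibres crossing the collagen-stained dermal–epidermal junction were counted by confocal microscopy as IENFs/mm, five random images per mouse. n=12/8/8; one-way ANOVA with Dunnett's; mean ± SE.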

advanced solid tumors = experiment: Solid Tumor trial: response by RECISTv1.1; type: in vivo, human
[11] = tested on: blasts from the spleen of NSG mice; experiment: Baseline OCR of blasts from the spleen of NSG mice; type: in vivo, mouse; conditions: 0.1 and 0.3 mg/kg, 5-days on/2-days off
Procedure, shortened: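 Female NSG mice received 250 cGy cesium irradiation 24 h before tail-vein injection of 0.5 × 10^5 AML PDX cells. Mice were randomized (n=9/group) to vehicle (0.5% methylcellulose) or 0.1, 0.3, 1 or 5 mg/kg test compound, 5 days on/2 days off. Spleens were taken at euthanasia for baseline OCR of blasts. N=5 biologically independent samples; two-sided unpaired t-test.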

PDX AML-04030094 model = experiment: Survival of AML PDX mice; type: in vivo, mouse; conditions: 1 mg/kg oral, 5-days on/2-days off, NSG AML PDX mice
[12] = Human plasma concentrations of IACS-010759; type: in vivo
Procedure, shortened: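 Patient plasma (50 μL) was extracted with acetonitrile containing diclofenac internal standard, vortexed 10 min and spun 2000 g for 10 min. Extract was diluted 1:1 with water for LC-MS/MS with the column at 40 °C. MRM transitions were m/z 563.1>172.1 for analyte and 295.9>151.2 for standard. The method was validated over 0.05–50.0 ng/mL.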

[13] = 30 mg/kg ACY-1215 co-administered with IACS-010759
[14] = end of the first 7-day QD dosing vs pre-treatment
[15] = blasts from Patient 17 (highest exposure), p<0.01

## O=C(CCCCCCNC(=O)c1cnc(N(c2ccccc2)c2ccccc2)nc1)NO [ACY-1215, reference compound]
C57BL/6J mice [1]
  effect on IACS-010759-induced damage to the myelin of the sciatic nerve: prevented
C57BL/6J mice [2]
  effect on IACS-010759-induced mechanical allodynia: significantly attenuated
C57BL/6J mice [3]; [13]
  effect on IACS-010759-induced sensorimotor deficits: prevented
DRG neurons; [13]
  effect on IACS-010759-induced reduction of OCR in the DRG: did not prevent
C57BL/6J mice [4]; [13]
  effect on IACS-010759-induced spontaneous pain: prevented

## Cc1nc(-c2nc(-c3ccc(OC(F)(F)F)cc3)no2)nn1Cc1cccc(N2CCC(S(C)(=O)=O)CC2)c1 [IACS-010759]
[5]; C56Bl6 mice
  plasma lactate: elevated by all doses
[5]; NSG mice
  plasma lactate: only elevated by the 5 mg/kg dose
[6]; equivalent of the nM value
  drug exposure associated with increased probability of elevated lactate: > 4.5 ng/mL
[6]; plasma IACS-010759, AML and Solid Tumor cohorts
  drug exposure associated with increased probability of elevated lactate: > 8 nM
ATF3
  expression of ATF3: did not increase
AML blasts [7]
  ratio between mitochondrial and genomic DNA in blasts: significant increase
relapsed/refractory AML
  response (European LeukemiaNet 2017): No patient in the AML trial responded
AML blasts [8]; [14]
  patients with >25% reduction in baseline OCR in blasts: 6/12
  patients with >25% reduction in maximal OCR in blasts: 8/12
AML blasts [8]; extended dosing, among patients with >25% reduction
  patients in whom the decrease in baseline OCR was not maintained: 2/6
C57BL/6J mice [3]; beam walk test, vs vehicle-treated mice
  balance and fine motor function: significant decrease in balance and fine motor function
AML blasts [9]; blasts from Patient 16
  NAD+ levels: did not affect
AML blasts [9]; blasts from Patient 16 (weakest exposure)
  intracellular NMP, NDP and NTP levels: did not affect levels of NMP, NDP, and NTP
AML blasts [9]; [15]
  intracellular NMP and NDP levels: significantly increased
  intracellular NTP levels: significantly decreased
AML blasts [9]; blasts from Patient 17, p = 0.03
  NAD+ levels: NAD+ levels significantly decreased
AML blasts [9]; blasts from Patient 19
  NAD+ levels: NAD+ levels significantly increased
AML blasts [9]; blasts from Patient 19 (lower exposure), p<0.05
  intracellular NTP levels: significantly reduced NTP levels
DRG neurons; 3–4 hours and 5 weeks after the last dose
  OCR in dorsal root ganglia: dose-dependently inhibited OCR
Solid Tumor trial; Solid Tumor trial
  patients with grade 1–3 peripheral neuropathy: 11 patients
Solid Tumor trial; Solid Tumor trial patients
  grade 1–2 TRAE: myalgia: 30%
  grade 1–2 TRAE: peripheral neuropathy: 35%
  grade 1–2 TRAE: vomiting: 30%
  grade ≥3 TRAE: elevated blood lactate: 9%
  grade ≥3 TRAE: nausea: 9%
  grade ≥3 TRAE: peripheral neuropathy: 4%
  painful neuropathy: not observed
Solid Tumor trial; NP (N=11)
  Average highest lactate level during OXPHOS: 4.5 mmol/L
Solid Tumor trial; Non-NP (N=12)
  Average highest lactate level during OXPHOS: 2.6 mmol/L
AML trial; AML and Solid Tumor trials
  recommended phase 2 dose (RP2D): no RP2D was established
AML trial; AML trial patients
  grade 1–2 TRAE: elevated blood lactate: 35%
  grade 1–2 TRAE: myalgia: 6%
  grade 1–2 TRAE: peripheral neuropathy: 12%
  grade ≥3 TRAE: peripheral neuropathy: 6%
AML trial; NP (N=6)
  Average highest lactate level during OXPHOS: 3.9 mmol/L
AML trial; Non-NP (N=11)
  Average highest lactate level during OXPHOS: 3.0 mmol/L
Mitochondrial complex I
  inhibition of mitochondrial complex I: selectively inhibited mitochondrial complex I
C57BL/6J mice [10]
  intraepidermal nerve fiber density (IENF) in hind paw skin: reduced intraepidermal nerve fiber density
Advanced solid tumors
  patients with best response of RECISTv1.1 stable disease: eight
[11]
  modulation of baseline OCR: induced moderate modulation of baseline OCR
PDX AML-04030094 model
  extension of median survival: 7 days
C57BL/6J mice [4]; IACS-010759-treated vs vehicle-treated mice
  spontaneous pain: time in the chamber associated with pain relief: spent significantly more time in the chamber associated with pain relief
[12]; AML and Solid Tumor trials, all dosing schedules
  maintenance of plasma levels of ≥20 nM: not maintained with any dosing schedule
[12]; plasma, patients
  terminal half-life: approximately 16 hours
